This note sets out measurements from ChEMBL document CHEMBL1165887, “Structure-activity relationships of monomeric C2-aryl pyrrolo[2,1-c][1,4]benzodiazepine (PBD) antitumor agents” (J Med Chem, 2010).

The nature of assay [1]: Growth inhibition of human NCI60 cells after 48 hrs by SRB assay. The assay is classed as functional. The following applies: NCI60, 48 h; for CC50: read-out: LC50 (the source's name).
For assay [2], the system named is K562. Kind of assay: Cytotoxicity against human K562 cells after 96 hrs by alamar blue assay. The following applies: K562, 96 h. The assay is classed as functional, cell-based. Put shortly:
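K562 cells kept in RPMI with 10% fetal calf serum and 2 mM glutamine, seeded at 10⁴ cells/mL. Compounds serially diluted in DMSO and added in triplicate; exposure 96 h at 37 °C, 5% CO₂. Alamar Blue (1 μM final) then added for a further 4 h; read by fluorescence emission at 580-620 nm.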
A general note: The colour change of resazurin is a common sign of viable cells or microbes.

As usually defined, the GI50 is the concentration that inhibits growth by half. Read a low GI50 as greater sensitivity of the cells. The term TGI denotes the concentration at which net growth stops. A higher TGI goes with lower sensitivity of the cells. As usually defined, the IC50 is the point on the concentration scale where inhibition reaches its midpoint. As to `COc1cc2c(cc1OC)C(=O)N1C=C(c3cccc([N+](=O)[O-])c3)C[C@H]1C=N2`, in assay [1], the 50% growth inhibitory concentration (GI50) amounted to 0.005 µM, net growth stopped (TGI) at 0.05 µM and the CC50 was found to be 5.62 µM. This compound returned an IC50 in assay [2] of 0.0581 µM.
For `COc1cc2c(cc1OC)C(=O)N1C=C(c3cnn(C)c3)C[C@H]1C=N2` the same measures were 0.003 µM, 0.05 µM, 5.37 µM and 0.0122 µM.
On the same counts, the results for `COc1cc2c(cc1OC)C(=O)N1C=C(/C=C/c3ccc(C)cc3)C[C@H]1C=N2` are 0.002 µM, 0.05 µM, 0.44 µM and 0.0411 µM.
With `COc1ccc([C@H]2C[C@H]3C=Nc4cc(OC)c(OC)cc4C(=O)N3C2)cc1`, in assay [1], the concentration for 50% growth inhibition (GI50) came out at 9.77 µM, the TGI is 43.6 µM and the CC50 is 91.2 µM. This compound also gave a half-inhibitory concentration (IC50) in assay [2] greater than 1 µM.
For `COc1cc2c(cc1OC)C(=O)N1C=C(c3ccc(C(=O)NCCN(C)C)cc3)C[C@H]1C=N2` the same measures were 0.019 µM, 0.09 µM, 3.89 µM and 0.114 µM.
As for `CCOc1ccc2cc(C3=CN4C(=O)c5cc(OC)c(OC)cc5N=C[C@@H]4C3)ccc2c1`, in assay [1], the GI50 turned out to be 0.002 µM, total growth inhibition (TGI) required 0.02 µM and the CC50 was found to be 1.95 µM. This compound came in with an IC50 in assay [2] of 0.0126 µM.
For `COc1cc2c(cc1OC)C(=O)N1C=C(c3ccc(OCCCN(C)C)cn3)C[C@H]1C=N2` the same measures were 0.004 µM, 0.06 µM, 4.07 µM and 0.0094 µM.
For `COC(=O)c1cccc(C2=CN3C(=O)c4cc(OC)c(OC)cc4N=C[C@@H]3C2)c1` the same measures were 0.005 µM, 0.04 µM, 7.58 µM and 0.0124 µM.
For `COc1cc2c(cc1OC)C(=O)N1C=C(/C=C/c3ccc(Cl)cc3)C[C@H]1C=N2` the same measures were 0.005 µM, 0.02 µM, 1 µM and 0.0154 µM.
Regarding `COc1cc2c(cc1OC)C(=O)N1C=C(c3ccc4ccccc4c3)C[C@H]1[C@H](S(=O)(=O)O)N2`, in assay [1], growth was halved (GI50) at 0.002 µM, the total growth inhibition concentration (TGI) was 0.02 µM and the CC50 was determined as 0.0454 µM. Further, in assay [2], the IC50 was 0.0018 µM.
Consider `COc1cc2c(cc1OC)C(=O)N1C=C(c3ccncc3)C[C@H]1C=N2`, for which, in assay [1], the 50% growth inhibitory concentration (GI50) is 0.018 µM, the TGI was found to be 0.6 µM and the CC50 is 26.9 µM. In assay [2], this compound showed a concentration for half-maximal inhibition (IC50) of 0.0287 µM.
For `COc1cc2c(cc1OC)C(=O)N1C=C(c3ccc(C(C)(C)C)cc3)C[C@H]1[C@H](S(=O)(=O)O)N2` the same measures were 0.008 µM, 0.05 µM, 0.0478 µM and 0.07 µM.
On the same counts, the results for `COc1cc2c(cc1OC)C(=O)N1C=C(c3c(F)cccc3F)C[C@H]1C=N2` are 0.025 µM, 0.33 µM, 4.36 µM and 0.0071 µM.
For `COc1cc2c(cc1OC)C(=O)N1C=C(c3cn[nH]c3)C[C@H]1C=N2` the same measures were 0.012 µM, 0.27 µM, 6.46 µM and 0.0201 µM.
For the compound `COc1cc2c(cc1OC)C(=O)N1C=C(c3cccc(Cl)c3)C[C@H]1C=N2`, in assay [1], the 50% growth inhibitory concentration (GI50) was determined as 0.017 µM, the TGI was found to be 0.1 µM and the CC50 was 0.54 µM. The compound further showed a half-inhibitory concentration (IC50) in assay [2] of 0.0194 µM.
On the same counts, the results for `COc1cc2c(cc1OC)C(=O)N1C=C(c3ccc4[nH]ccc4c3)C[C@H]1C=N2` are 0.005 µM, 0.04 µM, 7.08 µM and 0.0126 µM.
Compound `COc1cc2c(cc1OC)C(=O)N1C=C(c3ccc(Br)cc3)C[C@H]1C=N2` returned a concentration for half-maximal inhibition (IC50) in assay [2] of 0.237 µM.
On the same count and under the same terms, for `COc1cc2c(cc1OC)C(=O)N1C=C(c3cccc(C(=O)O)c3)C[C@H]1C=N2` the value was greater than 1 µM.
